Results from ChEMBL document CHEMBL3272298, “Use of adenine nucleotide derivatives to assess the potential of exo-active-site-directed reagents as species- or isozyme-specific enzyme inactivators. 2. Isozyme-specific inactivation of a mammalian enzyme and its significance in the possible design of fetal isozyme targeted antineoplastic agents” (J Med Chem, 1978).
The source made the active and inactive calls. The rule behind the calls is not given here.

Experiments:
[1] = Retardation factor of the compound using 1-butanol-acetic acid-water as solvent system by paper chromatography; assay type: physicochemical; settings: buffer
[2] = molecular target: Pyruvate kinase PKM (Rattus norvegicus) (UniProt P11980); test: Activity at Sprague-Dawley rat pyruvate kinase M assessed as initial enzyme reaction velocity at 0.21 mM by spectrophotometric analysis relative to ADP
Procedure, shortened: (§1)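 Isozymes K, L and M from male Sprague-Dawley rat kidney, liver and muscle, partially purified by electrofocusing and dialyzed. Assay in 0.05 M triethanolamine-HCl pH 7.0 with 5 mM MgCl2, 67 mM KCl, 0.56 mM phosphoenolpyruvate, 0.4 mM NADH, 10 μM fructose 1,6-diphosphate, 0.21 mM nucleotide and lactate dehydrogenase. After 5 min preincubation, the nucleotide starts the reaction. Initial rate at 340 nm, 22 °C, expressed relative to ADP (100).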

[3] = molecular target: Pyruvate kinase PKLR (Rattus norvegicus) (UniProt P12928); test: Inactivation of Sprague-Dawley rat pyruvate kinase L using PEP as substrate at 5 mM at pH 7 after 8 hrs by spectrophotometric analysis
Procedure, shortened: (§2)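 Electrofocused isozymes, at tenfold (M) or twofold (L, K) assay level, exposed at pH 7.0 and 22 °C to Mg salts of the analogues. Medium: triethanolamine buffer with MgCl2, KCl, NADH, fructose diphosphate and lactate dehydrogenase, no ADP or PEP. Exposure was 8 h at 5 mM, or up to 10 mM for the liver isozyme; M controls were followed to 24 h. Timed aliquots were assayed by the coupled LDH method at 340 nm with 0.373 mM ADP, against controls lacking analogue.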

[4] = molecular target: T1, Pyruvate kinase PKLR (Rattus norvegicus, UniProt P12928); test: Drug metabolism assessed as Sprague-Dawley rat pyruvate kinase L-mediated drug conversion; assay type: ADME
Procedure, shortened: (§3)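 Each isozyme preparation (K, L, M) incubated with the analogue under inactivation conditions: pH 7.0, 22 °C, triethanolamine buffer with MgCl2 and KCl. Conversion of the analogue to other compounds checked by paper electrophoresis at pH 3.5.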

[5] = molecular target: Pyruvate kinase PKLR (Rattus norvegicus) (UniProt P12928); test: Inactivation of Sprague-Dawley rat pyruvate kinase L using PEP as substrate at 7 mM pretreated with pyruvate kinase K by spectrophotometric analysis
[6] = molecular target: Pyruvate kinase PKM (Rattus norvegicus) (UniProt P11980); test: Inactivation of Sprague-Dawley rat pyruvate kinase M using PEP as substrate at 7 mM pretreated at 22 degC for 2 hrs with pyruvate kinase L measured for 3.5 hrs by spectrophotometric analysis
Procedure, shortened: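 Liver isozyme treated with the analogue (7 mM) for 2 h at 22 °C under the usual inactivation conditions, then an approximately equal activity of muscle isozyme added. Muscle activity followed for a further 3.5 h by the LDH-coupled 340 nm assay.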

[7] = molecular target: Pyruvate kinase PKLR (Rattus norvegicus) (UniProt P12928); test: Half life for inactivation of Sprague-Dawley rat pyruvate kinase L using PEP as substrate by spectrophotometric analysis
Procedure, shortened: (§4)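 Liver isozyme incubated at 22 °C with Mg salt of the analogue at 3.0–10.0 mM in triethanolamine buffer with MgCl2, KCl, NADH, fructose diphosphate and lactate dehydrogenase, without ADP or PEP. Aliquots taken over time and assayed at 340 nm with 0.373 mM ADP. Pseudo-first-order inactivation half-times were derived, with t1/2 extrapolated to infinite inhibitor level, and apparent K from the rate-saturation analysis.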

[8] = species: Rattus norvegicus; test: Activity at Sprague-Dawley rat pyruvate kinase K assessed as initial enzyme reaction velocity at 0.21 mM by spectrophotometric analysis relative to ADP; procedure, shortened: as §1
[9] = species: Rattus norvegicus; test: Inactivation of Sprague-Dawley rat pyruvate kinase K using PEP as substrate at 7 mM pretreated with pyruvate kinase L by spectrophotometric analysis
[10] = species: Rattus norvegicus; test: Inactivation of Sprague-Dawley rat pyruvate kinase K using PEP as substrate at 5 mM at pH 7 after 8 hrs by spectrophotometric analysis; procedure, shortened: as §2
[11] = molecular target: Pyruvate kinase PKLR (Rattus norvegicus) (UniProt P12928); test: Inactivation of Sprague-Dawley rat pyruvate kinase L using PEP as substrate at 5 mM at pH 7 after 8 hrs by spectrophotometric analysis in presence of 5 mM ADP
Procedure, shortened: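 Liver isozyme exposed to 5 mM Mg-analogue together with 5 mM ADP for 8 h at 22 °C, pH 7.0, in triethanolamine/MgCl2/KCl medium. Remaining activity was measured in timed aliquots by the LDH-coupled 340 nm assay with 0.373 mM ADP.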

[12] = molecular target: Pyruvate kinase PKLR (Rattus norvegicus) (UniProt P12928); test: Activity at Sprague-Dawley rat pyruvate kinase L assessed as initial enzyme reaction velocity at 0.21 mM by spectrophotometric analysis relative to ADP; procedure, shortened: as §1
[13] = Drug metabolism assessed as Sprague-Dawley rat pyruvate kinase K-mediated drug conversion; assay type: ADME; procedure, shortened: as §3
[14] = molecular target: Pyruvate kinase PKLR (Rattus norvegicus) (UniProt P12928); test: Inactivation of Sprague-Dawley rat pyruvate kinase L using PEP as substrate at 7 mM pretreated with pyruvate kinase M measured for 4 hrs by spectrophotometric analysis
Procedure, shortened: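 Muscle isozyme first exposed to the analogue (7 mM) under the usual inactivation conditions at 22 °C, then liver isozyme added. Liver isozyme inactivation was followed over 4 h by the LDH-coupled 340 nm assay.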

[15] = molecular target: T1, Pyruvate kinase PKLR; test: Binding affinity to Sprague-Dawley rat pyruvate kinase L assessed as apprent enzyme-inhibitor dissociation constant using PEP as substrate by spectrophotometric analysis; settings: read-out: Kd(app); procedure, shortened: as §4
[16] = molecular target: Pyruvate kinase PKM (Rattus norvegicus, UniProt P11980); test: Drug metabolism assessed as Sprague-Dawley rat pyruvate kinase M-mediated drug conversion; assay type: ADME; procedure, shortened: as §3
[17] = molecular target: Pyruvate kinase PKM (Rattus norvegicus) (UniProt P11980); test: Inactivation of Sprague-Dawley rat pyruvate kinase M using PEP as substrate at 5 mM at pH 7 after 8 hrs by spectrophotometric analysis; procedure, shortened: as §2
[18] = molecular target: Pyruvate kinase PKLR (Rattus norvegicus) (UniProt P12928); test: Inactivation of Sprague-Dawley rat pyruvate kinase L using PEP as substrate at 10 mM at pH 7 after 8 hrs by spectrophotometric analysis; procedure, shortened: as §2

Sequence of Pyruvate kinase PKLR (Rattus norvegicus) (P12928 whole entry): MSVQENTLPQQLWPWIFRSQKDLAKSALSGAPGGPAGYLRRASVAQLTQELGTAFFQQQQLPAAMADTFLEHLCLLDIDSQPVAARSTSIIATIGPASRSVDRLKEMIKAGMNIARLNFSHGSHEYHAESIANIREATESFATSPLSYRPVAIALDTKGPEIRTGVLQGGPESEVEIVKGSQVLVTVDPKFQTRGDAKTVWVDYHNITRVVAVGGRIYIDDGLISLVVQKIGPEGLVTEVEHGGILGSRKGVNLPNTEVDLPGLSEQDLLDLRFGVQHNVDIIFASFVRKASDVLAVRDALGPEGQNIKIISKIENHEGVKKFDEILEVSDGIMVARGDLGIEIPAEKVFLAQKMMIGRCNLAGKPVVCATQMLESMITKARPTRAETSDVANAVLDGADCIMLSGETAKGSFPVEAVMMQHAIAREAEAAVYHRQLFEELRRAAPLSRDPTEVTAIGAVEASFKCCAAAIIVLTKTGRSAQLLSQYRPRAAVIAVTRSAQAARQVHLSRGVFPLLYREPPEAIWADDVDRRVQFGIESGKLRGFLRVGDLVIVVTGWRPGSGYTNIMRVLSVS
Sequence of Pyruvate kinase PKM (Rattus norvegicus) (P11980 whole entry): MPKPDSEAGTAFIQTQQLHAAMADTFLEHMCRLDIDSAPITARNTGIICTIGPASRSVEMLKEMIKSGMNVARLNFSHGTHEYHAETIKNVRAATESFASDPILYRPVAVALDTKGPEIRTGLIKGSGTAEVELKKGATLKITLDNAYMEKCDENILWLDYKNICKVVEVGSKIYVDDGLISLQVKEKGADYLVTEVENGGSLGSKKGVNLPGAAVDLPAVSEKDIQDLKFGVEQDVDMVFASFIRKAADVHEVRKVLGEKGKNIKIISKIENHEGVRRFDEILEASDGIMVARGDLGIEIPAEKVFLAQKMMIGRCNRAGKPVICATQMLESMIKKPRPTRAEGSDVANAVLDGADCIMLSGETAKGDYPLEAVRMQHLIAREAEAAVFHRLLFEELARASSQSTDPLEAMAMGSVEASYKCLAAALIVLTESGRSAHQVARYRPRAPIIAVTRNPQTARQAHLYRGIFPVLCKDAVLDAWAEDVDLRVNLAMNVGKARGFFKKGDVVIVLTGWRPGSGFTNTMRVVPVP
T1 sequence (P12928 whole entry): as the sequence (P12928 whole entry) above
Sequence of Pyruvate kinase PKM (P11980 whole entry): as the sequence (P11980 whole entry) above

SMILES	Rf [1]	Activity [2] [%]	inhibition [3]	inhibition [10]	Activity [12] [%]	inhibition [17]	further results
O=C(CI)NCCCCCCCCNc1ncnc2c1ncn2[C@@H]1O[C@H](COP(=O)(O)OP(=O)(O)O)[C@@H](O)[C@H]1O	0.71	54	80%	inactive	13		Drug metabolism [4]: metabolite_notdetected; inhibition [5]: Active; inhibition [6]: inactive; T1/2 [7]: 23 min; Activity [8]: 21%; inhibition [9]: inactive; inhibition [11]: inactive; Drug metabolism [13]: metabolite_notdetected; inhibition [14]: Active; Kd [15]: 36 mM; Drug metabolism [16]: metabolite_notdetected
O=C(CI)NCCCCCCCCNc1ncnc2c1ncn2[C@@H]1O[C@H](COP(=O)(O)OP(=O)(O)OP(=O)(O)O)[C@@H](O)[C@H]1O			inactive				
O=C(CI)NCCCCCCCNc1ncnc2c1ncn2[C@@H]1O[C@H](COP(=O)(O)OP(=O)(O)O)[C@@H](O)[C@H]1O	0.68	25	inactive	inactive	12	inactive	
O=C(CI)NCCCCCNc1ncnc2c1ncn2[C@@H]1O[C@H](COP(=O)(O)OP(=O)(O)O)[C@@H](O)[C@H]1O	0.6	7	inactive	inactive	8	inactive	
O=C(CI)NCCCCCCNc1ncnc2c1ncn2[C@@H]1O[C@H](COP(=O)(O)OP(=O)(O)O)[C@@H](O)[C@H]1O	0.65	19	inactive	inactive	9	inactive	
O=C(CI)NCCCCCCCCNc1ncnc2c1ncn2[C@@H]1O[C@H](COP(=O)(O)O)[C@@H](O)[C@H]1O							inhibition [18]: inactive
O=C(CI)NCCCCNc1ncnc2c1ncn2[C@@H]1O[C@H](COP(=O)(O)OP(=O)(O)O)[C@@H](O)[C@H]1O	0.58		inactive	inactive		inactive	
O=C(CI)NCCNc1ncnc2c1ncn2[C@@H]1O[C@H](COP(=O)(O)OP(=O)(O)O)[C@@H](O)[C@H]1O	0.53		inactive	inactive		inactive	
CC(=O)NCCCCCCCCNc1ncnc2c1ncn2[C@@H]1O[C@H](COP(=O)(O)OP(=O)(O)O)[C@@H](O)[C@H]1O			inactive		9		
O=C(CI)NCCCNc1ncnc2c1ncn2[C@@H]1O[C@H](COP(=O)(O)OP(=O)(O)O)[C@@H](O)[C@H]1O	0.55		inactive	inactive		inactive	
